Measurements reported in paper PMC7433031 (European journal of medicinal chemistry, 2020).
pIC50: −log10 of the molar value. Read-outs that look alike come from different tables or passages of the source.

Tests used:
MOLT-4 T-ALL cells = test: MOLT-4 cell viability assay; type: cell-based, human
[1] = system: RS4;11 B-cell ALL cell line; test: RS4; type: cell-based; conditions: Homo sapiens, RS4-11, 48 h, read-out: IC50 48 h treatment RS4;11
Method in brief: (§1)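 NCI-H146 small-cell lung cancer and RS4;11 B-ALL cells maintained in RPMI 1640 plus 10% FBS and 1% penicillin-streptomycin. Cells seeded at 5×10⁴ to 1×10⁵ per well and treated with test compound for 48 h. Viability measured by tetrazolium-based MTS assay, with IC50 calculated from the viability data.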

[2] = system: H146 small cell lung cancer cell line; test: H146 cell viability assay; type: cell-based; conditions: Homo sapiens, NCI-H146, 48 h, read-out: IC50 48 h treatment H146
Method in brief: as §1

human platelets = test: Human platelet viability assay; type: cell-based; conditions: for pIC50: Homo sapiens, Platelet, 48 h, read-out: IC50 48 h treatment Platelets
Method in brief: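 Platelets were separated from purchased platelet-rich plasma in acid citrate buffer with 1 μM PGE1 and 0.2 units/mL apyrase (final). Cells were centrifuged and adjusted to 2 × 10⁸/mL in HEPES Tyrode's buffer with 10% FBS, 1 μM PGE1 and 0.2 units/mL apyrase. They were treated for 48 h, with or without a 10 μM pomalidomide block, and read by MTS. IC50 values were curve-fitted. The ratio divides platelet IC50 by 48 h MOLT-4 MTS IC50.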

BCL-XL = BCL-XL (Homo sapiens, UniProt Q07817); test: Western blot of BCL-XL protein levels in MOLT-4 cells; type: cell-based; conditions: 16 h; for BCL-XL degradation in MOLT-4 cells at 100 nM: Western blot (Figure 3)
Chain of BCL-XL (Q07817 whole entry): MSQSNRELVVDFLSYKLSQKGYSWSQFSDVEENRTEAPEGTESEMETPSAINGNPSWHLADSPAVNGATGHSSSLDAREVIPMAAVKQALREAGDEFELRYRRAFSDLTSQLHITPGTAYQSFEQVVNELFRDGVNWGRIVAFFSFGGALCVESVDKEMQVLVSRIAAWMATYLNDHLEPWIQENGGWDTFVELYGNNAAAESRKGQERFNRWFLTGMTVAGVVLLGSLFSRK
Method in brief: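 MOLT-4 cells were treated for 16 h with test compound (100 nM for VHL-based, 50 nM for CRBN-based, or a concentration series for DC50). Other runs used 100 nM over a time course, or 16 h exposure followed by washout into drug-free medium. Some cells were pretreated 2 h with 10 μM pomalidomide or 1 μM MG-132. Immunoblot bands were normalized to β-actin and expressed as % remaining versus vehicle.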

CLL patients = conditions: cited from earlier work
[3] = read-out: IC50, reduction of MOLT-4 cell viability, MOLT-4 cells, 48 h treatment, means of at least three independent experiments (Tables 1-4)
[4] = Homo sapiens, MOLT-4, 48 h, read-out: IC50 48 h treatment MOLT-4
[5] = Homo sapiens, MOLT-4, 48 h, read-out: IC50, reduction of MOLT-4 cell viability

Molecule “(2S,4R)-1-((S)-2-(2-(2-(4-((R)-3-((4-(N-(4-(4-((4’-Chloro-4,4-dimethyl-3,4,5,6-tetrahydro-[1,1’-biphenyl]-2-yl)methyl)piperazin-1-yl)benzoyl)sulfamoyl)-2-((trifluoromethyl)sulfonyl)phenyl)amino)-4-(phenylthio)butyl)piperazin-1-yl)ethoxy)acetamido)-3,3-dimethylbutanoyl)-4-hydroxy-N-((S)-1-(4-(4-methylthiazol-5-yl)phenyl)ethyl)pyrrolidine-2-carboxamide [Compound 4a]” has a pIC50 (MOLT-4 T-ALL cells; [3]) of 6.82.
In the case of `CC1(C)CCC(c2ccc(Cl)cc2)=C(CN2CCN(c3ccc(C(=O)NS(=O)(=O)c4ccc(N[C@H](CCN5CCN(C(=S)NCCOCCOCCNc6cccc7c6C(=O)N([C@@H]6CCC(=O)NC6=O)C7=O)CC5)CSc5ccccc5)c(S(=O)(=O)C(F)(F)F)c4)cc3)CC2)C1` (racemic) [Compound 11b, 4-(4-((2-(4-Chlorophenyl)-5,5-dimethylcyclohex-1-enyl)methyl)piperazin-1-yl)-N-(4-((2R)-4-(4-(2-(2-(2-(2-(2,6-dioxopiperidin-3-yl)-1,3-dioxoisoindolin-4-ylamino)ethoxy)ethoxy)ethylcarbamothioyl)piperazin-1-yl)-1-(phenylthio)butan-2-ylamino)-3-(trifluoromethylsulfonyl)phenylsulfonyl)benzamide], the “fold decrease in potency compared to 11a” value (MOLT-4 T-ALL cells; MOLT-4, versus 11a) was ~ 6 fold.
`CN(CCCCCCCn1cc(COCCOCCNc2cccc3c2C(=O)N(C2CCC(=O)NC2=O)C3=O)nn1)CC[C@H](CSc1ccccc1)Nc1ccc(S(=O)(=O)NC(=O)c2ccc(N3CCN(CC4=C(c5ccc(Cl)cc5)CCC(C)(C)C4)CC3)cc2)cc1S(=O)(=O)C(F)(F)F` (stereo partly drawn) [Compound 15a, 4-(4-((4’-Chloro-4,4-dimethyl-3,4,5,6-tetrahydro-[1,1’-biphenyl]-2-yl)methyl)piperazin-1-yl)-N-((4-(((2R)-4-((7-(4-((2-(2-((2-(2,6-dioxopiperidin-3-yl)-1,3-dioxoisoindolin-4-yl)amino)ethoxy)ethoxy)methyl)-1H-1,2,3-triazol-1-yl)heptyl)(methyl)amino)-1-(phenylthio)butan-2-yl)amino)-3-((trifluoromethyl)sulfonyl)phenyl)sulfonyl)benzamide] showed a pIC50 (MOLT-4 T-ALL cells; [4]) of 7.53, a pIC50 (MOLT-4 T-ALL cells; [5]) of 7.53 and a pIC50 [1] of 7.21. For the same molecule, the pIC50 [2] was 7.21, the pIC50 (human platelets) was 5.20 and the “BCL-XL degradation in MOLT-4 cells at 50 nM” value (BCL-XL; 50 nM, Western blot (Figure 4)) was “better BCL-XL degraders than their amide analogs”.
With “navitoclax [ABT-263, reference compound]” the “selectivity for MOLT-4 cells over human platelets” value (human platelets; MOLT-4 versus human platelets) was “no selectivity” and the “IC50 ratio between human platelets and MOLT-4 cells” value (human platelets; platelets IC50 / MOLT-4 IC50, 48 h) was 1.1.
For `CC1(C)CCC(CN2CCN(c3ccc(C(=O)NS(=O)(=O)c4ccc(NCC5CCOCC5)c([N+](=O)[O-])c4)c(Oc4cnc5[nH]ccc5c4)c3)CC2)=C(c2ccc(Cl)cc2)C1` [venetoclax], the complete remission rate (CLL patients) is given as 20% and the overall response rate (CLL patients) is given as 71–79%.
Work on `CN(CCCNc1cccc2c1C(=O)N(C1CCC(=O)NC1=O)C2=O)CC[C@H](CSc1ccccc1)Nc1ccc(S(=O)(=O)NC(=O)c2ccc(N3CCN(CC4=C(c5ccc(Cl)cc5)CCC(C)(C)C4)CC3)cc2)cc1S(=O)(=O)C(F)(F)F` (stereo partly drawn) [Compound 16a, 4-(4-((4’-Chloro-4,4-dimethyl-3,4,5,6-tetrahydro-[1,1’-biphenyl]-2-yl)methyl)piperazin-1-yl)-N-((4-(((2R)-4-((3-((2-(2,6-dioxopiperidin-3-yl)-1,3-dioxoisoindolin-4-yl)amino)propyl)(methyl)amino)-1-(phenylthio)butan-2-yl)amino)-3-((trifluoromethyl)sulfonyl)phenyl)sulfonyl)benzamide] yielded a pIC50 (MOLT-4 T-ALL cells; [4]) of 7.49, a pIC50 (MOLT-4 T-ALL cells; [5]) of 7.49 and a pIC50 [1] of 6.89. For the same molecule, the pIC50 [2] was 7.15 and the pIC50 (human platelets) was 5.48.
For “(2S,4R)-1-((S)-2-(2-(2-(2-(4-((R)-3-((4-(N-(4-(4-((4’-Chloro-4,4-dimethyl-3,4,5,6-tetrahydro-[1,1’-biphenyl]-2-yl)methyl)piperazin-1-yl)benzoyl)sulfamoyl)-2-((trifluoromethyl)sulfonyl)phenyl)amino)-4-(phenylthio)butyl)piperazin-1-yl)ethoxy)ethoxy)acetamido)-3,3-dimethylbutanoyl)-4-hydroxy-N-((S)-1-(4-(4-methylthiazol-5-yl)phenyl)ethyl)pyrrolidine-2-carboxamide [Compound 4b]”, the “times less potent than 4a in reducing MOLT-4 cell viability” value (MOLT-4 T-ALL cells; MOLT-4, versus 4a) was ~ 6 times, the pIC50 (MOLT-4 T-ALL cells; [3]) was 6.04 and the “BCL-XL degradation in MOLT-4 cells at 100 nM” value (from here on “BCL-XL degradation … at 100 nM”) (BCL-XL) was “slightly more potent in inducing BCL-XL degradation than 4a”.
In the case of `Cc1ncsc1-c1ccc([C@H](C)NC(=O)[C@@H]2C[C@@H](O)CN2C(=O)[C@@H](NC(=O)CCOCCC(=O)N2CCN(CC[C@H](CSc3ccccc3)Nc3ccc(S(=O)(=O)NC(=O)c4ccc(N5CCN(CC6=C(c7ccc(Cl)cc7)CCC(C)(C)C6)CC5)cc4)cc3S(=O)(=O)C(F)(F)F)CC2)C(C)(C)C)cc1` [Compound 3a, (2S,4R)-1-((S)-2-(3-(3-(4-((R)-3-((4-(N-(4-(4-((4’-Chloro-4,4-dimethyl-3,4,5,6-tetrahydro-[1,1’-biphenyl]-2-yl)methyl)piperazin-1-yl)benzoyl)sulfamoyl)-2-((trifluoromethyl)sulfonyl)phenyl)amino)-4-(phenylthio)butyl)piperazin-1-yl)-3-oxopropoxy)propanamido)-3,3-dimethylbutanoyl)-4-hydroxy-N-((S)-1-(4-(4-methylthiazol-5-yl)phenyl)ethyl)pyrrolidine-2-carboxamide], the “times less potent than 1e in MOLT-4 cell viability” value (MOLT-4 T-ALL cells; MOLT-4, versus 1e) was ~ 4 times.
With `Cc1ncsc1-c1ccc([C@H](C)NC(=O)[C@@H]2C[C@@H](O)CN2C(=O)[C@@H](NC(=O)CCCCCCN(C)CC[C@H](CSc2ccccc2)Nc2ccc(S(=O)(=O)NC(=O)c3ccc(N4CCN(CC5=C(c6ccc(Cl)cc6)CCC(C)(C)C5)CC4)cc3)cc2S(=O)(=O)C(F)(F)F)C(C)(C)C)cc1` [Compound 6c, (2S,4R)-1-((S)-2-(7-(((R)-3-((4-(N-(4-(4-((4’-Chloro-4,4-dimethyl-3,4,5,6-tetrahydro-[1,1’-biphenyl]-2-yl)methyl)piperazin-1-yl)benzoyl)sulfamoyl)-2-((trifluoromethyl)sulfonyl)phenyl)amino)-4-(phenylthio)butyl)(methyl)amino)heptanamido)-3,3-dimethylbutanoyl)-4-hydroxy-N-((S)-1-(4-(4-methylthiazol-5-yl)phenyl)ethyl)pyrrolidine-2-carboxamide] the “BCL-XL degradation … at 100 nM” value (BCL-XL) was “the most potent degrader among its analogs”.
`CC1(C)CCC(c2ccc(Cl)cc2)=C(CN2CCN(c3ccc(C(=O)NS(=O)(=O)c4ccc(N[C@H](CCN5CCN(CCOCCOCCOCCNc6cccc7c6C(=O)N(C6CCC(=O)NC6=O)C7=O)CC5)CSc5ccccc5)c(S(=O)(=O)C(F)(F)F)c4)cc3)CC2)C1` (stereo partly drawn) [Compound 12c, 4-(4-((4’-Chloro-4,4-dimethyl-3,4,5,6-tetrahydro-[1,1’-biphenyl]-2-yl)methyl)piperazin-1-yl)-N-((4-(((2R)-4-(4-(2-(2-(2-(2-((2-(2,6-dioxopiperidin-3-yl)-1,3-dioxoisoindolin-4-yl)amino)ethoxy)ethoxy)ethoxy)ethyl)piperazin-1-yl)-1-(phenylthio)butan-2-yl)amino)-3-((trifluoromethyl)sulfonyl)phenyl)sulfonyl)benzamide] showed a pIC50 (MOLT-4 T-ALL cells; [4]) of 7.76, a pIC50 (MOLT-4 T-ALL cells; [5]) of 7.76 and a pIC50 [1] of 7.41. The pIC50 [2] was 7.61 and the pIC50 (human platelets) was 5.81.
With `Cc1ncsc1-c1ccc([C@H](C)NC(=O)[C@@H]2C[C@@H](O)CN2C(=O)[C@@H](NC(=O)CCCCCC(=O)N(C)CC[C@H](CSc2ccccc2)Nc2ccc(S(=O)(=O)NC(=O)c3ccc(N4CCN(CC5=C(c6ccc(Cl)cc6)CCC(C)(C)C5)CC4)cc3)cc2S(=O)(=O)C(F)(F)F)C(C)(C)C)cc1` [Compound 5, N^1-((R)-3-((4-(N-(4-(4-((4’-Chloro-4,4-dimethyl-3,4,5,6-tetrahydro-[1,1’-biphenyl]-2-yl)methyl)piperazin-1-yl)benzoyl)sulfamoyl)-2-((trifluoromethyl)sulfonyl)phenyl)amino)-4-(phenylthio)butyl)-N^7-((S)-1-((2S,4R)-4-hydroxy-2-(((S)-1-(4-(4-methylthiazol-5-yl)phenyl)ethyl)carbamoyl)pyrrolidin-1-yl)-3,3-dimethyl-1-oxobutan-2-yl)-N^1-methylheptanediamide] the “BCL-XL degradation … at 100 nM” value (BCL-XL) was “weak BCL-XL degradation”.
